Laboratory results reported in ChEMBL document CHEMBL3865784 (Eur J Med Chem, 2016).

Key:
[1] = Cytotoxicity against human MDA-MB-435 cells overexpressing NQO1 assessed as reduction in cell viability after 72 hrs by MTT assay; type: functional, cell-based; conditions: MDA-MB-435, 72 h
In short: (§1)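 Cancer lines from NCI, grown in RPMI 1640 with 10% FBS, 2 mM L-glutamine, penicillin/streptomycin, 37 °C, 5% CO2; seeded 0.1 × 10^6 cells/well (HL-60) or 0.7 × 10^5 cells/well (solid tumours). Compounds in DMSO, final 0.1% v/v; DMSO vehicle as negative control.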

[2] = Cytotoxicity against human SF295 cells overexpressing NQO1 assessed as reduction in cell viability after 72 hrs by MTT assay; type: functional, cell-based; conditions: SF-295, 72 h
[3] = Cytotoxicity against NQO1-deficient chinese hamster V79 cells assessed as reduction in cell viability after 72 hrs by MTT assay; type: toxicity, cell-based, Cricetulus griseus; conditions: v79
[4] = Cytotoxicity against human PC3 cells overexpressing NQO1 assessed as reduction in cell viability after 72 hrs by MTT assay; type: functional, cell-based; conditions: PC-3, 72 h
[5] = Cytotoxicity against human OVCAR8 cells overexpressing NQO1 assessed as reduction in cell viability after 72 hrs by MTT assay; type: functional, cell-based; conditions: OVCAR-8, 72 h; in short: as §1
[6] = species: Mus musculus; experiment: Cytotoxicity against NQO1-deficient mouse L929 cells assessed as reduction in cell viability after 72 hrs by MTT assay; type: toxicity, cell-based; conditions: l929
[7] = Cytotoxicity against NQO1-deficient human HL60 cells assessed as reduction in cell viability after 72 hrs by MTT assay; type: functional, cell-based; conditions: HL-60, 72 h; in short: as §1
[8] = Cytotoxicity against human HCT116 cells expressing NQO1 assessed as reduction in cell viability after 72 hrs by MTT assay; type: functional, cell-based; conditions: HCT-116, 72 h; in short: as §1
[9] = Cytotoxicity against NQO1-deficient human PBMC assessed as reduction in cell viability after 72 hrs by MTT assay; type: toxicity, cell-based; conditions: for IC50: pbmc
[10] = tested on: PC-3; experiment: Selectivity index, ratio of IC50 for NQO1-deficient human PBMC to IC50 for human PC3 cells overexpressing NQO1
In short: (§2)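 Selectivity index is IC50 in the normal cells divided by IC50 in the cancer line. Normal cells: V79 and L929 in DMEM, PBMC in RPMI with phytohaemagglutinin. Cancer lines in RPMI with 10% FBS, seeded at 0.1 × 10^6 (HL-60) or 0.7 × 10^5 cells/well (solid tumors). Absorbance 550 nm; nonlinear regression.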

[11] = tested on: L929; experiment: Selectivity index, ratio of IC50 for NQO1-deficient mouse L929 cells to IC50 for NQO1-deficient human HL60 cells; type: functional; in short: as §2
[12] = tested on: L929; experiment: Selectivity index, ratio of IC50 for NQO1-deficient mouse L929 cells to IC50 for human SF295 cells overexpressing NQO1; in short: as §2
[13] = tested on: HL-60; experiment: Selectivity index, ratio of IC50 for NQO1-deficient human PBMC to IC50 for NQO1-deficient human HL60 cells; in short: as §2
[14] = tested on: L929; experiment: Selectivity index, ratio of IC50 for NQO1-deficient mouse L929 cells to IC50 for human PC3 cells overexpressing NQO1; in short: as §2
[15] = tested on: HL-60; experiment: Selectivity index, ratio of IC50 for NQO1-deficient chinese hamster V79 cells to IC50 for NQO1-deficient human HL60 cells; type: functional; in short: as §2
[16] = tested on: V79; experiment: Selectivity index, ratio of IC50 for NQO1-deficient chinese hamster V79 cells to IC50 for human PC3 cells overexpressing NQO1; in short: as §2
[17] = tested on: SF-295; experiment: Selectivity index, ratio of IC50 for NQO1-deficient human PBMC to IC50 for human SF295 cells overexpressing NQO1; in short: as §2
[18] = tested on: L929; experiment: Selectivity index, ratio of IC50 for NQO1-deficient mouse L929 cells to IC50 for human MDA-MB-435 cells overexpressing NQO1; in short: as §2
[19] = Selectivity index, ratio of IC50 for NQO1-deficient human PBMC to IC50 for human MDA-MB-435 cells overexpressing NQO1; in short: as §2
[20] = tested on: V79; experiment: Selectivity index, ratio of IC50 for NQO1-deficient chinese hamster V79 cells to IC50 for human MDA-MB-435 cells overexpressing NQO1; in short: as §2
[21] = tested on: HCT-116; experiment: Selectivity index, ratio of IC50 for NQO1-deficient mouse L929 cells to IC50 for human HCT116 cells expressing NQO1
In short: as §2, with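 “line. All IC50s come from 72 h MTT assays.” for “line.”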

[22] = tested on: SF-295; experiment: Selectivity index, ratio of IC50 for NQO1-deficient chinese hamster V79 cells to IC50 for human SF295 cells overexpressing NQO1; in short: as §2
[23] = tested on: HCT-116; experiment: Selectivity index, ratio of IC50 for NQO1-deficient chinese hamster V79 cells to IC50 for human HCT116 cells expressing NQO1
In short: as §2, with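 “line. All IC50s come from 72 h MTT assays.” for “line.”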

[24] = tested on: OVCAR-8; experiment: Selectivity index, ratio of IC50 for NQO1-deficient chinese hamster V79 cells to IC50 for human OVCAR8 cells overexpressing NQO1
In short: as §2, with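 “line. All IC50s come from 72 h MTT assays.” for “line.”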

[25] = tested on: L929; experiment: Selectivity index, ratio of IC50 for NQO1-deficient mouse L929 cells to IC50 for human OVCAR8 cells overexpressing NQO1; in short: as §2
[26] = tested on: OVCAR-8; experiment: Selectivity index, ratio of IC50 for NQO1-deficient human PBMC to IC50 for human OVCAR8 cells overexpressing NQO1
In short: as §2, with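 “line. All IC50s come from 72 h MTT assays.” for “line.”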

Structure (SMILES)	IC50 [1] [nM]	IC50 [2] [nM]	IC50 [3] [nM]	IC50 [4] [nM]	IC50 [5] [nM]	IC50 [6] [nM]	IC50 [7] [nM]	IC50 [8] [nM]	IC50 [9] [nM]	Ratio IC50 [10]	Ratio IC50 [11]	Ratio IC50 [12]	Ratio IC50 [13]	Ratio IC50 [14]	Ratio IC50 [15]	Ratio IC50 [16]	Ratio IC50 [17]	Ratio IC50 [18]	Ratio IC50 [19]	Ratio IC50 [20]	further results
O=C1C=C(n2cc(C[Se]c3ccccc3)nn2)C(=O)c2ccccc21	> 12700	> 12700	> 12700	> 12700	> 12700	> 12700	> 12700	> 12700	> 12700	–	–	–	–	–	–	–	–	–	–	–	–
CC1(C)OC2=C(C(=O)C(=O)c3ccccc32)C(N=[N+]=[N-])[C@@H]1Br (stereo partly specified)	1540	–	2400	1680	2240	2040	–	2480	–	2.1	1.4	1	2.5	1.2	1.6	1.4	1.8	1.3	2.3	1.5	IC50 at 72 h ([9]; human): 3580 nM
O=C1C(Cl)=C(NCc2cn(C[Se]c3ccccc3)nn2)C(=O)c2ccccc21	2010	2930	2510	2250	2580	3430	–	3250	6340	–	–	–	–	–	–	–	–	–	–	–	–
O=C1C(Br)=C(NCc2cn(C[Se]c3ccccc3)nn2)C(=O)c2ccccc21	1430	1610	3030	2290	–	3300	1110	1670	3860	–	2.9	2	3.4	–	2.7	–	–	2.3	2.6	2.1	Ratio IC50 [21]: 1.9; Ratio IC50 [22]: 1.8; Ratio IC50 [23]: 1.8
CC1(C)OC2=C(C(=O)C(=O)c3ccccc32)[C@@H](n2cc(C[Se]c3ccccc3)nn2)[C@@H]1Br	1310	1520	2170	1900	920	1740	1220	1110	–	0.9	1.4	1.1	1.5	0.9	1.7	1.1	1.2	1.3	–	1.6	Ratio IC50 [24]: 2.3; Ratio IC50 [25]: 1.8; Ratio IC50 [21]: 1.5; Ratio IC50 [26]: 2; Ratio IC50 [23]: 1.9
C#Cc1cccc(NC2CC(C)(C)OC3=C2C(=O)c2ccccc2C3=O)c1 (stereo unspecified)	> 14000	> 14000	> 14000	> 14000	> 14000	> 14000	> 14000	> 14000	> 14000	–	–	–	–	–	–	–	–	–	–	–	–
O=C1C2=C(OC(Cn3cc(C[Se]c4ccccc4)nn3)C2)C(=O)c2ccccc21 (stereo unspecified)	620	980	2020	1400	910	2150	820	2420	2800	2	2.6	2.1	–	1.5	2.4	1.4	2.8	3.4	4.5	3.2	Ratio IC50 [24]: 2.2; Ratio IC50 [25]: 2.3; Ratio IC50 [26]: 3
CC1(C)CC(N=[N+]=[N-])C2=C(O1)C(=O)c1ccccc1C2=O (stereo unspecified)	2720	–	3670	2150	1480	4130	1660	2960	6110	–	2.4	2	3.6	–	2.2	–	2.9	–	–	–	Ratio IC50 [25]: 2.7; Ratio IC50 [26]: 4.1; Ratio IC50 [22]: 1.7
[N-]=[N+]=NC1=CC(=O)c2ccccc2C1=O	2360	3410	5770	2160	3510	5170	–	4270	8640	–	–	–	–	–	–	–	–	–	–	–	–
